Experiments:
Mus musculus [1] = species on record: Mus musculus; assay: Protective index, ratio of TD50 for neurotoxicity in C57B/6 mouse to ED50 for anticonvulsant activity in C57B/6 mouse; assay type: functional
In short: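 Protective index computed as TD50 (rotarod, 30 min after ip dosing in polyethylene glycol-400) divided by ED50 in the maximal electroshock test at 30 min, both values from dose-response plots analysed with the NINDS program.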

[2] = Neurotoxicity in ip dosed C57B/6 mouse after 30 mins by rotarod test; assay type: toxicity, organism-based; conditions: in vivo
In short: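 Rotarod: 30 min after ip compound in polyethylene glycol-400, mice were placed on a 1-inch knurled plastic rod turning at 6 rpm for 1 min. Neurotoxicity was scored as failure to keep balance in each of three trials.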

Mus musculus [3] = assay: Anticonvulsant activity in ip dosed C57B/6 mouse assessed as protection against maximal electroshock-induced seizure after 30 mins; assay type: functional; conditions: C57B/6, ip, 0.5 h
Mus musculus [4] = assay: Anticonvulsant activity in ip dosed C57B/6 mouse assessed as protection against thiosemicarbazide-induced tonic seizure administered 30 mins before thiosemicarbazide challenge measured after 1 hrs; assay type: ADME, organism-based; conditions: C57B/6, ip
Mus musculus [5] = assay: Anticonvulsant activity in C57B/6 mouse assessed as protection against strychnine-induced tonic seizure at 300 mg/kg, ip administered 30 mins before strychnine challenge measured after 30 mins; assay type: ADME, organism-based; parameters: dose 300 mg/kg, route intraperitoneal; conditions: in vivo, 0.5 h
In short: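 Mice given test compound ip in polyethylene glycol-400; 30 min later strychnine chlorhydrate in saline (1.2 mg/mL, 1 mL/kg) injected sc, a dose set by dose-percent effect curve to convulse 100% of animals. Mice held in individual cages and observed 30 min for convulsions.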

Mus musculus [6] = assay: Anticonvulsant activity in ip dosed C57B/6 mouse assessed as protection against 3-mercaptopropionic acid-induced tonic seizure administered 30 mins before 3-mercaptopropionic acid challenge measured after 1 hrs; assay type: ADME, organism-based; conditions: C57B/6, ip
In short: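 Test compound given ip in polyethylene glycol-400; 30 min later 3-mercaptopropionic acid 40 mg/kg in saline injected sc. ED50 taken as the dose preventing tonic convulsions in 50% of treated mice.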

Mus musculus [7] = assay: Anticonvulsant activity in ip dosed C57B/6 mouse assessed as protection against isoniazid-induced tonic seizure administered 30 mins before isoniazide challenge measured after 1 hrs; assay type: ADME, organism-based; conditions: C57B/6, ip
Mus musculus [8] = assay: Anticonvulsant activity in ip dosed C57B/6 mouse assessed as protection against pentylenetetrazole-induced clonic seizure administered 30 mins before pentylenetetrazole challenge measured after 30 mins; assay type: ADME, organism-based; conditions: C57B/6, ip, 0.5 h
In short: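 Pentylenetetrazole 85 mg/kg sc, a dose set by dose-percent effect curve to give clonic seizures in 100% of mice, injected 30 min after ip compound in polyethylene glycol-400.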

Row | SMILES | Ratio TD50/ED50 (Mus musculus [1]) | TD50 at 0.5 h [2] | ED50 (Mus musculus [3]) | also measured
1 | CCCCCCCOc1cc2nncn2c2ccccc12 | 1.6 | 110 mg/kg | 68.2 mg/kg | –
2 | Clc1ccc(COc2cc3nncn3c3ccccc23)c(Cl)c1 | – | – | > 100 mg/kg | –
3 | Cc1ccc(COc2cc3nncn3c3ccccc23)cc1 | – | – | > 100 mg/kg | –
4 | CCCCOc1cc2nncn2c2ccccc12 | 1.5 | 54.8 mg/kg | 36.7 mg/kg | –
5 | Fc1ccc(COc2cc3nncn3c3ccccc23)cc1 | – | – | > 100 mg/kg | –
6 | Fc1cccc(COc2cc3nncn3c3ccccc23)c1 | – | – | > 100 mg/kg | –
7 | CCCCCCCCOc1cc2nncn2c2ccccc12 | – | – | > 100 mg/kg | –
8 | CCCCCCOc1cc2nncn2c2ccccc12 | 5.8 | 110 mg/kg | 19 mg/kg | –
9 | Fc1ccc(COc2ccc3c(c2)CCc2nncn2-3)cc1 | – | – | 11.1 mg/kg | –
10 | CCOc1cc2nncn2c2ccccc12 | 1.4 | 131 mg/kg | 91.3 mg/kg | –
11 | Clc1ccc(COc2cc3nncn3c3ccccc23)cc1 | – | – | > 100 mg/kg | –
12 | c1ccc(COc2cc3nncn3c3ccccc23)cc1 | 12 | 274 mg/kg | 22.8 mg/kg | ED50 (Mus musculus [4]): 19 mg/kg; Activity (Mus musculus [5]): Not Active; ED50 (Mus musculus [6]): 9.5 mg/kg; ED50 (Mus musculus [7]): 38 mg/kg; ED50 (Mus musculus [8]): 27.4 mg/kg
13 | COc1cc2nncn2c2ccccc12 | 1.1 | 102 mg/kg | 93 mg/kg | –
14 | Fc1ccccc1COc1cc2nncn2c2ccccc12 | 9 | 228 mg/kg | 25.4 mg/kg | –
15 | Brc1ccc(COc2cc3nncn3c3ccccc23)cc1 | – | – | > 100 mg/kg | –
16 | Brc1ccccc1COc1cc2nncn2c2ccccc12 | – | – | > 100 mg/kg | –
17 | CCCCCOc1cc2nncn2c2ccccc12 | 2.6 | 63.4 mg/kg | 24.5 mg/kg | –
18 | Clc1cccc(Cl)c1COc1cc2nncn2c2ccccc12 | – | – | > 100 mg/kg | –
19 | Clc1ccccc1COc1cc2nncn2c2ccccc12 | – | – | > 100 mg/kg | –
20 | c1ccc(COc2ccc3c(c2)CCc2nncn2-3)cc1 | 3.5 | – | – | –
21 | CCCOc1cc2nncn2c2ccccc12 | 1.4 | 94.7 mg/kg | 65.7 mg/kg | –
22 | NC(=O)N1c2ccccc2C=Cc2ccccc21 [CARBAMAZEPINE] | 6.4 | 76.1 mg/kg | 11.8 mg/kg | ED50 (Mus musculus [4]): 19.7 mg/kg; Activity (Mus musculus [5]): Not Active; ED50 (Mus musculus [6]): 13.7 mg/kg; ED50 (Mus musculus [7]): 22.8 mg/kg; ED50 (Mus musculus [8]): 11.4 mg/kg

From ChEMBL document CHEMBL1138568, “Design and synthesis of 5-alkoxy-[1,2,4]triazolo[4,3-a]quinoline derivatives with anticonvulsant activity” (Eur J Med Chem, 2009)
